Results reported in ChEMBL document CHEMBL3286193, “Discovery of a series of 2,5-diaminopyrimidine covalent irreversible inhibitors of Bruton's tyrosine kinase with in vivo antitumor activity” (J Med Chem, 2014).
≈ marks a conversion by molar mass, not a printed value. Calls of active or inactive are those of the source. No cut-off for these calls is given here.

How the values were obtained:
[1] = Antitumor activity against human DOHH2 cells xenografted in CB17 SCID mouse assessed as tumor growth inhibition at 10 mg/kg, iv qd administered for 14 days measured over 14 days of compound treatment relative to vehicle-treated control; conditions: DOHH-2, iv, 336 h, read-out: TGI
[2] = target: Protein kinase C alpha type (Homo sapiens) (UniProt P17252); experiment: Inhibition of PKC-alpha (unknown origin) at 0.5 uM by [33P]-ATP filter binding assay
In short: (§1)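 Kinase panel of 18 enzymes; inhibition tested at 0.5 μM. Values are means of duplicates.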

[3] = target: Tyrosine-protein kinase TXK (Homo sapiens, UniProt P42681); experiment: Inhibition of Rlk (unknown origin) after 1 hr by HTRF assay
In short: (§2)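 Recombinant kinases tested by HTRF KinEase protocol. Enzyme preincubated with inhibitor for a fixed 10 min. IC50 values are means of duplicates.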

[4] = Plasma concentration in CB17 SCID mouse xenografted with human DOHH2 cells at 10 mg/kg, iv qd administered for 14 days measured at 2 hrs post last dose; assay type: ADME, organism-based, DOHH-2; set-up: dose 10 mg/kg, route intravenous
In short: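 Female CB17/SCID mice were given 5 × 10⁶ DoHH2 cells subcutaneously. When tumours averaged ~167 mm³, mice were randomised into four groups (n = 6/group). Dosing was by tail-vein injection once daily for 14 consecutive days. Plasma compound levels were determined at 2 and 24 h after the final dose.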

[5] = Clearance in ICR mouse at 1 mg/kg, iv by LC-MS analysis; assay type: ADME, organism-based; set-up: dose 1 mg/kg, route intravenous; conditions: in vivo
In short: (§3)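 ICR mice (n = 3) given a single intravenous injection at 1 mg/kg. Blood sampled at various time points and analyzed by LC−MS to derive t1/2, CL and Vss.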

[6] = target: Mitogen-activated protein kinase 14 (Homo sapiens) (UniProt Q16539); experiment: Inhibition of P38-alpha MAPK (unknown origin) at 0.5 uM by [33P]-ATP filter binding assay; in short: as §1
[7] = Stability of the compound in FaSSIF assessed as compound remaining at 1 uM measured at 24 hrs by LC-MS analysis; assay type: ADME; conditions: read-out: Stability
In short: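 Compound solutions in FaSSIF shaken at 350 rpm at 37 °C. Samples taken at 2, 6, 10 and 24 h and quantified by LC−MS as % remaining.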

[8] = tested on: MM1R; experiment: Cytotoxicity against human MM1R cells assessed as growth inhibition at 1 to 10 uM after 72 hrs by CellTiter-Glo luminescent cell viability assay; assay type: functional, cell-based
[9] = Half life in mouse liver microsomes by LC-MS/MS analysis; assay type: ADME
In short: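 Liver microsomes incubated with compound and NADPH at 37 °C. Samples taken at several time points, centrifuged, and supernatants analyzed by LC−MS/MS. t1/2 and CL calculated by first-order kinetics. Testosterone, propranolol and clozapine served as positive controls.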

[10] = target: Tyrosine-protein kinase SYK (Homo sapiens) (UniProt P43405); experiment: Inhibition of SYK (unknown origin) at 0.5 uM by [33P]-ATP filter binding assay; in short: as §1
[11] = target: Cytoplasmic tyrosine-protein kinase BMX (Homo sapiens, UniProt P51813); experiment: Inhibition of Bmx (unknown origin) after 1 hr by HTRF assay; in short: as §2
[12] = target: Tyrosine-protein kinase Tec (Homo sapiens, UniProt P42680); experiment: Inhibition of Tec (unknown origin) after 1 hr by HTRF assay; in short: as §2
[13] = target: Tyrosine-protein kinase BTK (Homo sapiens, UniProt Q06187); experiment: Binding affinity to Btk kinase domain (387 to 659) (unknown origin) assessed as compound-protein covalent adduct formation at 1:3 protein to compound molar ratio at 4 degC after 1 hr by LC-MS analysis
In short: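 Btk kinase domain (residues 387−659, MW 32136) incubated with 3 equiv of compound at 4 °C for 1 h. Mass spectrometry of the intact protein checked for mass peak shift consistent with 1-to-1 protein−compound adducts.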

[14] = Plasma concentration in CB17 SCID mouse xenografted with human DOHH2 cells at 20 mg/kg, iv qd administered for 14 days measured at 2 hrs post last dose; assay type: ADME, organism-based, DOHH-2; set-up: dose 20 mg/kg, route intravenous
In short: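 Same DoHH2 xenograft study in female CB17/SCID mice, tail-vein dosing once daily for 14 days. Plasma compound concentrations determined at 2 and 24 h after the last administration.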

[15] = Solubility of the compound in FaSSIF; assay type: ADME
[16] = Antitumor activity against human DOHH2 cells xenografted in CB17 SCID mouse assessed as tumor growth inhibition at 20 mg/kg, iv qd administered for 14 days measured over 14 days of compound treatment relative to vehicle-treated control; conditions: DOHH-2, iv, 336 h, read-out: TGI
[17] = tested on: Mus musculus; experiment: Toxicity in CB17 SCID mouse xenografted with human DOHH2 cells assessed as body weight fluctuations at 20 mg/kg, iv qd administered for 14 days measured over 14 days of compound treatment; assay type: organism-based, DOHH-2; set-up: dose 20 mg/kg, route intravenous; conditions: in vivo, 336 h
In short: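 DoHH2 subcutaneous xenograft in female CB17/SCID mice (5 × 10⁶ cells; dosing from ~167 mm³ mean tumor volume; n = 6/group). Daily tail-vein dosing for 14 consecutive days. Body weights followed over time across the study.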

[18] = target: Tyrosine-protein kinase CSK (Homo sapiens) (UniProt P41240); experiment: Inhibition of CSK (unknown origin) at 0.5 uM by [33P]-ATP filter binding assay; in short: as §1
[19] = tested on: Mus musculus; experiment: Toxicity in CB17 SCID mouse xenografted with human DOHH2 cells assessed as body weight fluctuations at 10 mg/kg, iv qd administered for 14 days measured over 14 days of compound treatment; assay type: organism-based, DOHH-2; set-up: dose 10 mg/kg, route intravenous; conditions: in vivo, 336 h
In short: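 Female CB17/SCID mice carried subcutaneous DoHH2 xenografts (5 × 10⁶ cells injected), randomised at ~167 mm³ mean tumour volume into four groups (n = 6/group). Compound was given intravenously via the tail vein once daily for 14 consecutive days. Body weights were tracked over time throughout the study.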

[20] = Half life in ICR mouse at 1 mg/kg, iv by LC-MS analysis; assay type: ADME, organism-based; set-up: dose 1 mg/kg, route intravenous; conditions: in vivo; in short: as §3
[21] = Cytotoxicity against human SU-DHL6 cells assessed as growth inhibition after 72 hrs by CellTiter-Glo luminescent cell viability assay; assay type: functional, SU-DHL-6; conditions: Homo sapiens, SU-DHL-6, 72 h
In short: (§4)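 Lymphoma cells seeded at 5000 cells/well, incubated 24 h, then exposed to compounds for 72 h. Viability read by CellTiter-Glo luminescence. GI50 from dose−response curves, mean of two or three independent experiments in triplicate.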

[22] = target: Tyrosine-protein kinase JAK2 (Homo sapiens) (UniProt O60674); experiment: Inhibition of JAK2 (unknown origin) at 0.5 uM by [33P]-ATP filter binding assay; in short: as §1
[23] = Binding affinity to glutathione in PBS buffer assessed as glutathione-compound adduct formation at 100 uM at pH 7.4 at 37 degC after 2 hrs
In short: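 Compound (100 μM) incubated with 5 mM glutathione in PBS, pH 7.4, at 37 °C. Checked for GSH−compound adducts after 2 h.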

[24] = target: Tyrosine-protein kinase ABL1 (Homo sapiens) (UniProt P00519); experiment: Inhibition of ABL (unknown origin) at 0.5 uM by [33P]-ATP filter binding assay; in short: as §1
[25] = Cytotoxicity against human Pfeiffer cells assessed as growth inhibition after 72 hrs by CellTiter-Glo luminescent cell viability assay; assay type: functional; conditions: Homo sapiens, Pfeiffer, 72 h; in short: as §4
[26] = Cytotoxicity against human DOHH2 cells assessed as growth inhibition after 72 hrs by CellTiter-Glo luminescent cell viability assay; assay type: functional, DOHH-2; conditions: Homo sapiens, DOHH-2, 72 h; in short: as §4

Chain of Tyrosine-protein kinase JAK2 (Homo sapiens) (O60674 whole entry): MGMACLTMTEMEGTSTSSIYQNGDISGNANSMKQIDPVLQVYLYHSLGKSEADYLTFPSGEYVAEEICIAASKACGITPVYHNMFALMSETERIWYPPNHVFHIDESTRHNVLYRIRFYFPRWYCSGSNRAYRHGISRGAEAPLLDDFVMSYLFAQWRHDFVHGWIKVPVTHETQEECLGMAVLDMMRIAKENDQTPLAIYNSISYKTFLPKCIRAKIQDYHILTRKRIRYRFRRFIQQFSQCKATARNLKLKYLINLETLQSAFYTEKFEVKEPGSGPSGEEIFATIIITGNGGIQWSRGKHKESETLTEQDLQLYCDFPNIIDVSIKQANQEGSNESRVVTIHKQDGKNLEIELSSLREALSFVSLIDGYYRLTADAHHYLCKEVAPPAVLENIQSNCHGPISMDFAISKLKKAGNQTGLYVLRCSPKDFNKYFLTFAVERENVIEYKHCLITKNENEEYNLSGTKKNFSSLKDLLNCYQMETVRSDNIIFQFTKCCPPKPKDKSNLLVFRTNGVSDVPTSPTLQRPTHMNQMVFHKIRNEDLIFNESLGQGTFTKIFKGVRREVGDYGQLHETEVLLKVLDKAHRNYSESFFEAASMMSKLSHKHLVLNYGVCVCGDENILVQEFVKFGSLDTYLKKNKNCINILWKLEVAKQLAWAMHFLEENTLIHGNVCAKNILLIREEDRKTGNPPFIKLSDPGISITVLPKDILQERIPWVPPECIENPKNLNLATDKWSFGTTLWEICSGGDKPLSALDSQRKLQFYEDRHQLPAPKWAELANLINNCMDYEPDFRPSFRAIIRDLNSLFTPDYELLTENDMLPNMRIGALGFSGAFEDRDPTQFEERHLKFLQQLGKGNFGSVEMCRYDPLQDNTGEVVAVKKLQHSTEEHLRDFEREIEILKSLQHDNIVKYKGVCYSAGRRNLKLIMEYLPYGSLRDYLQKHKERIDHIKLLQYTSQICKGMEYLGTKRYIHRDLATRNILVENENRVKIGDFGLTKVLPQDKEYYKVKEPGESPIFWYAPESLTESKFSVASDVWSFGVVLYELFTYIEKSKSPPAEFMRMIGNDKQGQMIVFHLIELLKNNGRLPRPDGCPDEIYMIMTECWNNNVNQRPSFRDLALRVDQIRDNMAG
Chain of Tyrosine-protein kinase ABL1 (Homo sapiens) (P00519 whole entry): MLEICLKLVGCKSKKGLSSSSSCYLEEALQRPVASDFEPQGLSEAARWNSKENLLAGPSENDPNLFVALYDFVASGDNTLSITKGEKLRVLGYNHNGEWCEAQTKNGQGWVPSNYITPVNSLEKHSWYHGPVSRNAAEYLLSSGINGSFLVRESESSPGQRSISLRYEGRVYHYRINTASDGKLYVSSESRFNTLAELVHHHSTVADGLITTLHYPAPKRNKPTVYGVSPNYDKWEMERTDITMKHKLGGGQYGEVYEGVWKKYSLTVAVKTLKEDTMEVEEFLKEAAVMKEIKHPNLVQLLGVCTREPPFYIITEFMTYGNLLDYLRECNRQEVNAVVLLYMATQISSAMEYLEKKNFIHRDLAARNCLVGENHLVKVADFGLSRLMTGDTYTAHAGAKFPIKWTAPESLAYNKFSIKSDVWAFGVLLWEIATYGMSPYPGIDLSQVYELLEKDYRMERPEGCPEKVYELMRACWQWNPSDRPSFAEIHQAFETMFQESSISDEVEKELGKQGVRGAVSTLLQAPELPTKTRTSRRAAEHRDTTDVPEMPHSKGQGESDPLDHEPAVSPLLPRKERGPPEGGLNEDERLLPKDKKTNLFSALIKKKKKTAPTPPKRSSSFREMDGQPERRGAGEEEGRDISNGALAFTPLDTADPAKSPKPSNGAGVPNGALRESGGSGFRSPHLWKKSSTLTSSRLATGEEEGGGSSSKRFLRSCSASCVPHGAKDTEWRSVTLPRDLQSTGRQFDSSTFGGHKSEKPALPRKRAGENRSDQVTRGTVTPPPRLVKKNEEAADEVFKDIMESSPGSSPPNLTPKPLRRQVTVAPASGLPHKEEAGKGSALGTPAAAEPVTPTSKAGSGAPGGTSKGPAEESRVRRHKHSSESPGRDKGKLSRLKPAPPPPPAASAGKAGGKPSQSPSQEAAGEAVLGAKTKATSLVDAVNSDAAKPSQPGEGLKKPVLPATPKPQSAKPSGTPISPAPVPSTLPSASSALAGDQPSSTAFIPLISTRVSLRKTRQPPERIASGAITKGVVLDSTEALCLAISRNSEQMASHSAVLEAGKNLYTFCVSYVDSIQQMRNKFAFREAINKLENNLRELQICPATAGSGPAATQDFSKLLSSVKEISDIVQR
Chain of Cytoplasmic tyrosine-protein kinase BMX (P51813 whole entry): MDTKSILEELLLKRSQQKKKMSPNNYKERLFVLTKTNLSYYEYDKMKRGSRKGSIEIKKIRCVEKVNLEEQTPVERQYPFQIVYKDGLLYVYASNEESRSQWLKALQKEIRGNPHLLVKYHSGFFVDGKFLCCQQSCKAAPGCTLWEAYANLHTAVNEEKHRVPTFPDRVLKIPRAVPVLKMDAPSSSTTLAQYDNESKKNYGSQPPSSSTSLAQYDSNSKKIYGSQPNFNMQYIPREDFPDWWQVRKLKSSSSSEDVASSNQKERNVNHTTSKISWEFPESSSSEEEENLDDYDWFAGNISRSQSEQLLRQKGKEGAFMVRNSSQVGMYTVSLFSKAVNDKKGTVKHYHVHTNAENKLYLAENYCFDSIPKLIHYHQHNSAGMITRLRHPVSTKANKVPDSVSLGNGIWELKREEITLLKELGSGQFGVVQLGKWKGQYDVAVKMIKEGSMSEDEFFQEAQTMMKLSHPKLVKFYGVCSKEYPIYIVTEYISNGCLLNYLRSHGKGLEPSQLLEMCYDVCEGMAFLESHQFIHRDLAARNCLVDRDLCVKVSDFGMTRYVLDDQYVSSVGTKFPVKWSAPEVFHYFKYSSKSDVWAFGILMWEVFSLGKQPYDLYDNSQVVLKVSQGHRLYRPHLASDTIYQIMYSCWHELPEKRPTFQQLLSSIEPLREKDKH
Chain of Mitogen-activated protein kinase 14 (Homo sapiens) (Q16539 whole entry): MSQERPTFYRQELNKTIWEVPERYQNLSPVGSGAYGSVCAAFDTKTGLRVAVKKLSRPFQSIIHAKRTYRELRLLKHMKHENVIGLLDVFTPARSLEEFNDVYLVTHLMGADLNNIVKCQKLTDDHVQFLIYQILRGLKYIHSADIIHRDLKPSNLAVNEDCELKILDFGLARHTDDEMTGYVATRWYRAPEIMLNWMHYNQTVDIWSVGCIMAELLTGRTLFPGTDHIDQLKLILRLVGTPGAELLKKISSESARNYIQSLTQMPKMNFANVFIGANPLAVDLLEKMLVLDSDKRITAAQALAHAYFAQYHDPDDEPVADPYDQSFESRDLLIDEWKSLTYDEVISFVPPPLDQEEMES
Chain of Tyrosine-protein kinase TXK (P42681 whole entry): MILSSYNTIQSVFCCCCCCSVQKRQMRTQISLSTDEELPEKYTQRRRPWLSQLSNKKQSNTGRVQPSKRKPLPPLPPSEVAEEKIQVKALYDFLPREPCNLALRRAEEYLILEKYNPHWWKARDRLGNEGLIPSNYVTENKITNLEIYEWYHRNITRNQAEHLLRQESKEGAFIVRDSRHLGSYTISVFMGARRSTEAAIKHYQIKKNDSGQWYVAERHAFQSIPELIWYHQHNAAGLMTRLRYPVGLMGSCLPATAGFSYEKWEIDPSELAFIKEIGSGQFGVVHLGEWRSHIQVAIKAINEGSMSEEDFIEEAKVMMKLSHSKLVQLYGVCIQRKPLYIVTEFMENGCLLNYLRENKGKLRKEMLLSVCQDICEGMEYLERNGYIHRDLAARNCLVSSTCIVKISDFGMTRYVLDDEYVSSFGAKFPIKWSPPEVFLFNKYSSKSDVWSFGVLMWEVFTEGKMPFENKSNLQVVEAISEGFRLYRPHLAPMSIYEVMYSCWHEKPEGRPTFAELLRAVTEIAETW
Chain of Tyrosine-protein kinase CSK (Homo sapiens) (P41240 2-450 limits assumed): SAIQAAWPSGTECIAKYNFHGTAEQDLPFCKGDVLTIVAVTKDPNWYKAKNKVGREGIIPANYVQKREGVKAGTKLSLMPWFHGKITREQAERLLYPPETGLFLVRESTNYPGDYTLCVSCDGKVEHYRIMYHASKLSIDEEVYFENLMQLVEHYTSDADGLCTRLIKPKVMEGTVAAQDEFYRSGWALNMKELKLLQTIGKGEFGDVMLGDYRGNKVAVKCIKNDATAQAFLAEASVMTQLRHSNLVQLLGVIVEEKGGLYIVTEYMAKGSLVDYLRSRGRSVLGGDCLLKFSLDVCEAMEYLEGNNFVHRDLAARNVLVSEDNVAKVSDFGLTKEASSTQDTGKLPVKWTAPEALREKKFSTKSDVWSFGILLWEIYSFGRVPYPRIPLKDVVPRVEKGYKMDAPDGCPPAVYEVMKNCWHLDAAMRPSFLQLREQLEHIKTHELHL

inhibition [2]: inactive
IC50 [3]: 1.9 nM
concentration at 2 h [4]: 378 ng/mL
clearance [5]: 6.85 mL/min/kg
inhibition [6]: Active
remaining at 24 h, 1 µM [7]: 94%
half-life [9]: 0.64 h
inhibition [10]: inactive
IC50 [11]: 1.9 nM
IC50 [12]: 8.2 nM
Activity [13]: Active
concentration at 2 h [14]: 2100 ng/mL
solubility [15]: 7.02 µM (≈ 3.93 µg/mL)
inhibition [18]: Active
half-life [20]: 2.8 h
inhibition [22]: Active
Activity [23]: inactive
inhibition [24]: Active
SMILES: C=CC(=O)Nc1cccc(Nc2ncc(NC(=O)c3cc(NC(=O)c4cccc(C(F)(F)F)c4)ccc3C)cn2)c1
inhibition in vivo at 10 mg/kg [1]: 60%
growth inhibition (GI) [8]: Active
inhibition in vivo at 20 mg/kg [16]: 66%
Activity [17]: Non-toxic
Activity [19]: Non-toxic
GI50 [21]: 38 nM
GI50 [25]: 8 nM
GI50 [26]: 73 nM
